pIC50: −log10 of the molar value.
Columns and labels:
[1] = Inhibition of beta-hematine formation after 18 to 24 hrs by ferriprotoporphyrin 9 biomineralization inhibition test; format: functional
Summary of the method: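 Haemin chloride (0.5 mg/mL, freshly dissolved in DMSO) was mixed with 10 mg/mL compound solution or solvent in 0.5 M sodium acetate pH 4.4 and incubated 18–24 h at 37 °C. IC₅₀ is the mean of two experiments in triplicate.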

[2] = tested on: J774; assay: Cytotoxicity against mouse macrophage J774 cells at 23 uM after 24 hrs by MTT assay; format: cell-based; details: j774, 24 h
[3] = tested on: Plasmodium falciparum; assay: Antimalarial activity against erythrocytic stage chloroquine-sensitive Plasmodium falciparum 3D7 after 48 hrs by fluorescence spectrophotometer; format: functional, organism-based; details: 3D7, 48 h
[4] = tested on: HepG2; assay: Cytotoxicity against human HepG2 cells at 23 uM after 24 hrs by MTT assay; format: cell-based; details: hepg2, 24 h
[5] = tested on: Plasmodium falciparum; assay: Antimalarial activity against erythrocytic stage multidrug-resistant Plasmodium falciparum Dd2 after 48 hrs by fluorescence spectrophotometer; format: functional, organism-based; details: Dd2, 48 h
[6] = tested on: J774; assay: Cytotoxicity against mouse macrophage J774 cells at 37 uM after 24 hrs by MTT assay; format: cell-based; details: j774, 24 h
Summary of the method: (§1)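 5 × 10⁴ cells/well were exposed to compound for 24 h. Medium was then removed and MTT (0.4 mg/mL in PBS) added for 1 h. Crystals were dissolved in DMSO and read at 595 nm. % toxicity = (OD control − OD compound)/OD control × 100.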

[7] = tested on: Plasmodium berghei; assay: Antimalarial activity against Plasmodium berghei str. ANKA infected in NMRI mouse at 10 mg/kg/day, ip for three days measured on day 4 by Giemsa staining; format: functional; details: route intraperitoneal
Summary of the method: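 NMRI male mice (20 ± 2 g, groups of five) inoculated on day 0 with 2 × 10⁷ RBCs infected with P. berghei ANKA erythrocytic stages. Two hours later, i.p. dosing at 10 mg/kg/day in DMSO, continued days 1–3.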

[8] = tested on: HepG2; assay: Cytotoxicity against human HepG2 cells at 37 uM after 24 hrs by MTT assay; format: cell-based; details: hepg2, 24 h; summary of the method: as §1
[9] = tested on: J774; assay: Cytotoxicity against mouse macrophage J774 cells at 19 uM after 24 hrs by MTT assay; format: cell-based; details: j774, 24 h; summary of the method: as §1
[10] = tested on: HepG2; assay: Cytotoxicity against human HepG2 cells at 19 uM after 24 hrs by MTT assay; format: cell-based; details: hepg2, 24 h; summary of the method: as §1

| Compound | pIC50 [1] | Activity [2] [%] | pIC50 [3] | Activity [4] [%] | pIC50 [5] | Activity [6] [%] | inhibition in vivo at 10 mg/kg/day [7] [%] | Activity [8] [%] | Activity [9] [%] | Activity [10] [%] |
| --- | --- | --- | --- | --- | --- | --- | --- | --- | --- | --- |
| O=C1CSC(c2ccc3c(c2)OCO3)N1CCNc1ccnc2cc(Cl)ccc12 (stereo not given) | 4.23 | 47.93 | 6.29 | 25.53 | 6.12 | – | – | – | – | – |
| Clc1ccc2c(NCc3ccccc3)ccnc2c1 | 4.33 | – | 6.52 | – | 6.48 | 0 | 25 | 46.58 | – | – |
| CCN(CC)CCCC(C)Nc1ccnc2cc(Cl)ccc12 (stereo not given) [CHLOROQUINE] | 4.65 | – | – | – | – | – | 100 | – | 0 | 0 |

Source: ChEMBL document CHEMBL1811834, “Synthesis and antimalarial activity of new heterocyclic hybrids based on chloroquine and thiazolidinone scaffolds” (Bioorg Med Chem, 2011)
